Reference: ChEMBL document CHEMBL4823250, “Discovery of thalidomide-based PROTAC small molecules as the highly efficient SHP2 degraders” (Eur J Med Chem, 2021)
Calls of active or inactive are those of the source. The calls are words filed in the database; no cut-off is given here.

Legend:
[1] = molecular target: T1, Protein cereblon/Tyrosine-protein phosphatase non-receptor type 11 (Homo sapiens, UniProt Q06124+Q96SW2); assay: Protac activity at SHP2/CRBN in human MV4-11 cells assessed as SHP2 degradation at 8 nM measured after 12 hrs by Western blot analysis relative to control; assay type: cell-based
Summary of the method: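 MV4-11 cells (IMDM, 10% FBS, 37 °C, 5% CO2) plated at 1.0×10^6 cells/well and exposed 12 h to 8 or 200 nM. Lysis in RIPA with protease inhibitors, then SDS-PAGE, nitrocellulose transfer and anti-human SHP2 immunoblot. SHP2 signal normalized to GAPDH and percent degradation quantified by densitometry. Reported as the average of two independent measurements.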
Target sequence in this assay (Q96SW2 whole entry partner, one chain of several): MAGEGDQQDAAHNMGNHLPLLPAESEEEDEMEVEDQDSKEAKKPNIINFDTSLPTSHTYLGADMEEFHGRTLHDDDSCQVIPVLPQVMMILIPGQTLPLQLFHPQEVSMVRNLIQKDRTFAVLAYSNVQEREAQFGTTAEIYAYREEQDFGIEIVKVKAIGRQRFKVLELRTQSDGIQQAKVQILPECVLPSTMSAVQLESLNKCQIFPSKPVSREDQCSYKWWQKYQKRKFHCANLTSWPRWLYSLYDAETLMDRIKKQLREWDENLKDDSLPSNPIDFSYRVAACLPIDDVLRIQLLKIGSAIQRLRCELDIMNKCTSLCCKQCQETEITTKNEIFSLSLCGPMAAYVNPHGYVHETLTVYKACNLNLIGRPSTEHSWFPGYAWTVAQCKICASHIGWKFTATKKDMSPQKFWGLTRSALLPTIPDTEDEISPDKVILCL

MV4-11 [2] = assay: Induction of apoptosis in human MV4-11 cells assessed as necrotic cells at 70 nM measured after 48 hrs by Annexin V/FITC-PI staining based flowcytometry assay (reference value: 0.07%); assay type: functional
MV4-11 [3] = assay: Induction of apoptosis in human MV4-11 cells assessed as viable cells at 600 nM measured after 48 hrs by Annexin V/FITC-PI staining based flowcytometry assay (reference value: 91%); assay type: functional; conditions: Homo sapiens, MV4-11, read-out: Activity
[4] = molecular target: T2, Tyrosine-protein phosphatase non-receptor type 11 (Homo sapiens) (UniProt Q06124); assay: Induction of SHP2 degradation in CRBN knock out human MV4-11 cells at 8 to 200 nM measured after 12 hrs by Western blot analysis; assay type: cell-based; conditions: dose 8-200 nM
T2 sequence (whole entry): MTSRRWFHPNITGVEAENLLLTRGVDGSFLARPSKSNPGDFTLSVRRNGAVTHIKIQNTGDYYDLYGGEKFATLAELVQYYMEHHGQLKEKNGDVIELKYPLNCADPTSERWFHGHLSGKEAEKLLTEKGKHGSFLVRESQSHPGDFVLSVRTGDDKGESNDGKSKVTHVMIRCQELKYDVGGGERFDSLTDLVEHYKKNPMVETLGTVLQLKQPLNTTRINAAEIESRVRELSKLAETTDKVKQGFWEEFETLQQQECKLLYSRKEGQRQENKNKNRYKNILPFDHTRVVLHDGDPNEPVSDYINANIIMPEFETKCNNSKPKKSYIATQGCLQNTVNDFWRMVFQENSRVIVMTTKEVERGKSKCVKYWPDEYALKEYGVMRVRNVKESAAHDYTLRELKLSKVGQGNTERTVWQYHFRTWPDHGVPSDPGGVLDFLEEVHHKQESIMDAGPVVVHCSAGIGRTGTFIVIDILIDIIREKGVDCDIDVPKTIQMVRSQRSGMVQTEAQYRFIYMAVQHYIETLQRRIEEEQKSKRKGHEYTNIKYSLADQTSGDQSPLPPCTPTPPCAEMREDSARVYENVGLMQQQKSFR

MV4-11 [5] = assay: Cell cycle arrest in human MV4-11 cells assessed as accumulation at G1 phase measured after 24 hrs by PI staining based flow cytometry assay; assay type: functional
Summary of the method: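 MV4-11 cells treated 24 h, then washed twice in cold PBS and fixed in ethanol overnight at 4 °C. Stained with propidium iodide plus RNase for 15 min at 37 °C. Cell-cycle distribution measured by flow cytometry.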

MV4-11 [6] = assay: Antiproliferative activity against human MV4-11 cells assessed as inhibition of cell proliferation measured after 72 hrs by MTS assay; assay type: functional, cell-based; conditions: MV4-11, 72 h
Summary of the method: (§1)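 MV4;11 (ATCC, STR-authenticated) in IMDM with 10% FBS, penicillin/streptomycin, 37 °C, 5% CO2. Seeded at 1.0–4.0 × 10^4 cells/well, rested 2 h, then exposed to 0.01% DMSO or graded compound concentrations for 72 h. MTS/PMS added for 2–4 h. IC50 from sigmoidal variable-slope nonlinear regression; mean ± SEM of at least three separate assays, each in triplicate.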

[7] = molecular target: T1, Protein cereblon/Tyrosine-protein phosphatase non-receptor type 11; assay: Protac activity at SHP2/CRBN in human MV4-11 cells assessed as SHP2 degradation at 100 nM measured after 6 hrs by Western blot analysis relative to control; assay type: cell-based
Target sequence in this assay (Q96SW2 whole entry partner, one chain of several): as the sequence (Q96SW2 whole entry partner, one chain of several) above

MV4-11 [8] = assay: Induction of apoptosis in human MV4-11 cells assessed as necrotic cells at 200 nM measured after 48 hrs by Annexin V/FITC-PI staining based flowcytometry assay (reference value: 0.07%); assay type: functional
MV4-11 [9] = assay: Induction of apoptosis in human MV4-11 cells assessed as early apoptotic cells at 200 nM measured after 48 hrs by Annexin V/FITC-PI staining based flowcytometry assay (reference value: 2.99%); assay type: functional
MV4-11 [10] = assay: Induction of apoptosis in human MV4-11 cells assessed as viable cells at 70 nM measured after 48 hrs by Annexin V/FITC-PI staining based flowcytometry assay (reference value: 91%); assay type: functional; conditions: Homo sapiens, MV4-11, read-out: Activity
MV4-11 [11] = assay: Induction of apoptosis in human MV4-11 cells assessed as viable cells at 200 nM measured after 48 hrs by Annexin V/FITC-PI staining based flowcytometry assay (reference value: 91%); assay type: functional; conditions: Homo sapiens, MV4-11, read-out: Activity
[12] = molecular target: T1, Protein cereblon/Tyrosine-protein phosphatase non-receptor type 11; assay: Protac activity at SHP2/CRBN in human MV4-11 cells assessed as decrease in SHP2 protein level measured after 12 hrs by Western blot analysis; assay type: cell-based; conditions: dose 8-500 nM
Summary of the method: (§2)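 MV4-11 cells, 1.0×10^6 cells/well, treated 12 h across a concentration series. Lysed in RIPA plus protease inhibitors, separated by SDS-PAGE onto nitrocellulose and immunoblotted for SHP2 with GAPDH as loading control. Band intensities normalized to GAPDH; DC50 derived from the quantified SHP2 levels.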
Target sequence in this assay (Q96SW2 whole entry partner, one chain of several): as the sequence (Q96SW2 whole entry partner, one chain of several) above

[13] = molecular target: T1, Protein cereblon/Tyrosine-protein phosphatase non-receptor type 11; assay: Protac activity at SHP2/CRBN in human MV4-11 cells assessed as induction of SHP2 degradation measured after 12 hrs by Western blot analysis; assay type: cell-based; summary of the method: as §2
Target sequence in this assay (Q96SW2 whole entry, one chain of several): as the sequence (Q96SW2 whole entry partner, one chain of several) above

[14] = molecular target: T3, Tyrosine-protein phosphatase non-receptor type 11 (Homo sapiens, UniProt Q06124); assay: Inhibition of human SHP2 catalytic activity
T3 sequence (Q06124 whole entry): T2 sequence (whole entry)

MV4-11 [15] = assay: Induction of apoptosis in human MV4-11 cells assessed as late apoptotic cells at 600 nM measured after 48 hrs by Annexin V/FITC-PI staining based flowcytometry assay (reference value: 5.95%); assay type: functional
MV4-11 [16] = assay: Induction of apoptosis in human MV4-11 cells assessed as late apoptotic cells at 200 nM measured after 48 hrs by Annexin V/FITC-PI staining based flowcytometry assay (reference value: 5.95%); assay type: functional
MV4-11 [17] = assay: Cytotoxicity against CRBN knock out human MV4-11 cells assessed as cell viability measured after 72 hrs by MTS assay; assay type: cell-based; conditions: MV4-11, 72 h
Summary of the method: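 MV4;11 cells with CRBN knocked out, cultured in IMDM with 10% FBS, penicillin/streptomycin, 37 °C, 5% CO2. Seeded at 1.0–4.0 × 10^4 cells/well, rested 2 h, then given 0.01% DMSO or graded compound concentrations for 72 h. Viability by MTS/PMS over 2–4 h. IC50 from sigmoidal variable-slope fit; mean ± SEM of ≥3 assays in triplicate.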

MV4-11 [18] = assay: Induction of apoptosis in human MV4-11 cells assessed as early apoptotic cells at 70 nM measured after 48 hrs by Annexin V/FITC-PI staining based flowcytometry assay (reference value: 2.99%); assay type: functional
MV4-11 [19] = assay: Induction of apoptosis in human MV4-11 cells assessed as early apoptotic cells at 600 nM measured after 48 hrs by Annexin V/FITC-PI staining based flowcytometry assay (reference value: 2.99%); assay type: functional
MV4-11 [20] = assay: Induction of apoptosis in human MV4-11 cells assessed as late apoptotic cells at 70 nM measured after 48 hrs by Annexin V/FITC-PI staining based flowcytometry assay (reference value: 5.95%); assay type: functional
MV4-11 [21] = assay: Cytotoxicity against human MV4-11 cells assessed as cell viability measured after 72 hrs by MTS assay; assay type: functional, cell-based; conditions: MV4-11, 72 h; summary of the method: as §1
MV4-11 [22] = assay: Induction of apoptosis in human MV4-11 cells assessed as necrotic cells at 600 nM measured after 48 hrs by Annexin V/FITC-PI staining based flowcytometry assay (reference value: 0.07%); assay type: functional
[23] = molecular target: T1, Protein cereblon/Tyrosine-protein phosphatase non-receptor type 11; assay: Protac activity at SHP2/CRBN in human MV4-11 cells assessed as SHP2 degradation at 100 nM measured after 24 hrs by Western blot analysis relative to control; assay type: cell-based
Target sequence in this assay (Q96SW2 whole entry partner, one chain of several): as the sequence (Q96SW2 whole entry partner, one chain of several) above

Compound C[C@@H]1OCC2(CCN(c3cnc(Sc4cccc(NC(=O)CCC(=O)NCCCCCCCCCNc5cccc6c5C(=O)N(C5CCC(=O)NC5=O)C6=O)c4Cl)c(N)n3)CC2)[C@@H]1N (stereo not given in full) has an Activity [1] of 23%.
C[C@@H]1OCC2(CCN(c3cnc(Sc4cccc(NC(=O)CCC(=O)NCCCCCCCCCCCCNc5cccc6c5C(=O)N(C5CCC(=O)NC5=O)C6=O)c4Cl)c(N)n3)CC2)[C@@H]1N (stereo not given in full) gave an Activity [1] of 18%.
In the case of C[C@@H]1OCC2(CCN(c3cnc(Sc4cccc(NC(=O)CCC(=O)NCCCOCCOCCOCCCNc5cccc6c5C(=O)N(C5CCC(=O)NC5=O)C6=O)c4Cl)c(N)n3)CC2)[C@@H]1N (stereo not given in full), the Activity (MV4-11 [2]) is reported as 0.175%, the viability at 0.6 µM (MV4-11 [3]) is reported as 76.9% and the Activity [4] is reported as “inactive”. The Activity (MV4-11 [5]) was “Dose-Dependent Effect”, the IC50 (MV4-11 [6]) was 0.207 µM and the Activity [7] was greater than 50%. For the same compound, the Activity (MV4-11 [8]) was 0.39%, the Activity (MV4-11 [9]) was 7.23% and the Activity [1] was 46%. The viability at 0.07 µM (MV4-11 [10]) was 87.5%, the viability at 0.2 µM (MV4-11 [11]) was 81% and the Activity [12] was “Dose-Dependent Effect”. The DC50 [13] was 0.00602 µM, the IC50 [14] was 0.202 µM and the Activity (MV4-11 [15]) was 14.3%. The Activity (MV4-11 [16]) was 11.3%, the IC50 (MV4-11 [17]) was 2.63 µM and the Activity (MV4-11 [18]) was 4.76%. For the same compound, the Activity (MV4-11 [19]) was 7.88%, the Activity (MV4-11 [20]) was 8.01% and the IC50 (MV4-11 [21]) was 0.207 µM. For the same compound, the Activity (MV4-11 [22]) was 0.907% and the Activity [23] was greater than 90%.
Work on C[C@@H]1OCC2(CCN(c3cnc(Sc4cccc(NC(=O)CCC(=O)NCCOCCOCCOCCNc5ccc6c(c5)C(=O)N(C5CCC(=O)NC5=O)C6=O)c4Cl)c(N)n3)CC2)[C@@H]1N (stereo not given in full) yielded an Activity [1] of less than 5%.
For C[C@@H]1OCC2(CCN(c3cnc(Sc4cccc(NC(=O)CCC(=O)NCCOCCNc5cccc6c5C(=O)N(C5CCC(=O)NC5=O)C6=O)c4Cl)c(N)n3)CC2)[C@@H]1N (stereo not given in full), the Activity [1] was 6%.
C[C@@H]1OCC2(CCN(c3cnc(Sc4cccc(NC(=O)CCC(=O)NCCOCCOCCNc5ccc6c(c5)C(=O)N(C5CCC(=O)NC5=O)C6=O)c4Cl)c(N)n3)CC2)[C@@H]1N (stereo not given in full) gave an Activity [1] of less than 5%.
C[C@@H]1OCC2(CCN(c3cnc(Sc4cccc(NC(=O)CCC(=O)NCCOCCOCCOCCNc5cccc6c5C(=O)N(C5CCC(=O)NC5=O)C6=O)c4Cl)c(N)n3)CC2)[C@@H]1N (stereo not given in full) showed an Activity [1] of 28%.
For C[C@@H]1OCC2(CCN(c3cnc(Sc4cccc(NC(=O)CCC(=O)NCCCCCCCCCCCCCNc5cccc6c5C(=O)N(C5CCC(=O)NC5=O)C6=O)c4Cl)c(N)n3)CC2)[C@@H]1N (stereo not given in full), the Activity [1] was 8%.
